Source: ChEMBL document CHEMBL1250551, “Improvement of water-solubility of biarylcarboxylic acid peroxisome proliferator-activated receptor (PPAR) δ-selective partial agonists by disruption of molecular planarity/symmetry” (Bioorg Med Chem, 2010)
≈ marks a conversion by molar mass, not a printed value.

Key:
[1] = target: T1, Peroxisome proliferator-activated receptor delta (Homo sapiens, UniProt Q03181); assay: Partial agonist activity at human recombinant PPARdelta LBD expressed in HEK293 cells co-transfected with Gal4 assessed as beta-galactosidase activity at 1 uM by luciferase based transactivation assay; format: functional, cell-based
T1 sequence (Q03181 whole entry): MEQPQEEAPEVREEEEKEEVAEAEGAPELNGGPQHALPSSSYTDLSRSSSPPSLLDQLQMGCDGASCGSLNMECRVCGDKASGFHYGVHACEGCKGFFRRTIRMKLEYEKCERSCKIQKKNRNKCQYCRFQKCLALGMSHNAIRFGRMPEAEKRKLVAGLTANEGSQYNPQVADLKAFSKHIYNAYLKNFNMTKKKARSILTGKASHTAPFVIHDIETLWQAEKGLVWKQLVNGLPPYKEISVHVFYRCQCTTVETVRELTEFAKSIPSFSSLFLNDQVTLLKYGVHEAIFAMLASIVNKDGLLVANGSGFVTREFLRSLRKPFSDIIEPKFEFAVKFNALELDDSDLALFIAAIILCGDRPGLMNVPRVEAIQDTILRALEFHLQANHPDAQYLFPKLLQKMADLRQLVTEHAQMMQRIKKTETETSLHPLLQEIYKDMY
How it was run: (§1)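 GAL4-hPPAR LBD fusion transactivation: cells co-transfected with CMX-GAL4N-hPPAR LBD receptor plasmid, TK-MH100x4-LUC reporter and CMX β-galactosidase normalization plasmid. Positive controls (fenofibric acid for PPARα; ciglitazone 100 nM for PPARγ) and test compounds added 6 h later; overnight incubation. Luminescence read after luciferin addition; β-galactosidase absorbance at 405 nm used for normalization.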

[2] = target: T2, Peroxisome proliferator-activated receptor alpha (Homo sapiens, UniProt Q07869); assay: Partial agonist activity at human recombinant PPARalpha LBD expressed in HEK293 cells co-transfected with Gal4 assessed as beta-galactosidase activity at 1 uM by luciferase based transactivation assay; format: functional, cell-based; how it was run: as §1
T2 sequence (Q07869 whole entry): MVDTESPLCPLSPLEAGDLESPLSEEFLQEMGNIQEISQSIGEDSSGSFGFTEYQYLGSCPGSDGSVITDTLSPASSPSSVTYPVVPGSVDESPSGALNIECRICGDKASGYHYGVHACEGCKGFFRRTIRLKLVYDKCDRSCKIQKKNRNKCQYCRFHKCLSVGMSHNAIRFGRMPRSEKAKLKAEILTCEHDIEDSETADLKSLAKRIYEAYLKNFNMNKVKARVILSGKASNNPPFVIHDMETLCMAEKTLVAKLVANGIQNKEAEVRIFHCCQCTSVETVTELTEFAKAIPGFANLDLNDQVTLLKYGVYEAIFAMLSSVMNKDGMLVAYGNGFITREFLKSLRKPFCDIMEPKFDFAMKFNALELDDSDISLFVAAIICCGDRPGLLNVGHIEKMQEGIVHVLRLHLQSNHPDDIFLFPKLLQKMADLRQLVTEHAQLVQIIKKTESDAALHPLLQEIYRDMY

[3] = target: T3, Peroxisome proliferator-activated receptor gamma (Homo sapiens, UniProt P37231); assay: Partial agonist activity at human recombinant PPARgamma LBD expressed in HEK293 cells co-transfected with Gal4 assessed as beta-galactosidase activity at 1 uM by luciferase based transactivation assay; format: functional, cell-based
T3 sequence (P37231 whole entry): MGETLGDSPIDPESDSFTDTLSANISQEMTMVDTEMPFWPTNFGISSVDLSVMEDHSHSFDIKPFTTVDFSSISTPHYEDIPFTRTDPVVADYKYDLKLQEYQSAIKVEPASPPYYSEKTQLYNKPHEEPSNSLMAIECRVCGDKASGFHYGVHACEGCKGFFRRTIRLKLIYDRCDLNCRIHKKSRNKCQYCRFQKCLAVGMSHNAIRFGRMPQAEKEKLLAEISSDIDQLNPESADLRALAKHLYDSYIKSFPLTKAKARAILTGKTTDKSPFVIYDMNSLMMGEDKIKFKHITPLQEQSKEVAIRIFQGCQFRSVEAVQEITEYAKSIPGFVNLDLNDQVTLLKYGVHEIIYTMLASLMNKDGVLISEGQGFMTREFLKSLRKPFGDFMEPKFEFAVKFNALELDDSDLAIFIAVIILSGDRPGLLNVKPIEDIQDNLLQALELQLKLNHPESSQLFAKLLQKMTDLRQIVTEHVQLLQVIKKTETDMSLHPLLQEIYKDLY

[4] = target: T4, Peroxisome proliferator-activated receptor alpha (Homo sapiens) (UniProt Q07869); assay: Partial agonist activity at human recombinant PPARalpha LBD expressed in HEK293 cells co-transfected with Gal4 assessed as beta-galactosidase activity by luciferase based transactivation assay relative to fenofibric acid; format: functional, cell-based
T4 sequence (whole entry): T2 sequence (Q07869 whole entry)
How it was run: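 GAL4-based reporter system analogous to the PPARδ assay, using a GAL4 DNA-binding domain–PPARα LBD chimera, TK-MH100x4-LUC reporter and CMX β-galactosidase for normalization. Positive control and test compounds were added 6 h after the preceding step and incubated overnight. Luciferase luminescence was read after luciferin addition, and β-galactosidase by absorbance at 405 nm. Efficacy was expressed relative to fenofibric acid.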

[5] = Thermodynamic aqueous solubility of the compound in 1:15 M of 50% EtOH and phosphate buffer at pH 7.4; format: physicochemical; conditions: for solubility thermodynamic: 50% EtOH and phosphate buffer; for solubility: buffer
How it was run: (§2)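 Thermodynamic solubility: about 1 mg solid ground in agate mortar, suspended in 1.0 mL of either 1:15 M phosphate buffer pH 7.4 or an equal-volume mix of that buffer with EtOH. Shaken 48 h at 25 °C, filtered (0.22 µm), filtrate diluted in DMF and quantified by reversed-phase HPLC-UV (262–295 nm) against a calibration curve, corrected for dilution.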

[6] = target: T1, Peroxisome proliferator-activated receptor delta; assay: Partial agonist activity at human recombinant PPARdelta LBD expressed in HEK293 cells co-transfected with Gal4 assessed as beta-galactosidase activity by luciferase based transactivation assay; format: functional, cell-based
[7] = target: T2, Peroxisome proliferator-activated receptor alpha; assay: Partial agonist activity at human recombinant PPARalpha LBD expressed in HEK293 cells co-transfected with Gal4 assessed as beta-galactosidase activity by luciferase based transactivation assay; format: functional, cell-based; how it was run: as §1
[8] = Thermodynamic aqueous solubility of the compound in phosphate buffer at pH 7.4; format: physicochemical; how it was run: as §2

Compound | EC50 [2] | EC50 [3] | solubility thermodynamic [5] [µg/mL] | solubility thermodynamic [8] [µg/mL] | other results
CCCC(=O)Oc1ccc(-c2ccc(C(=O)O)cc2)cc1CNC(=O)c1ccc(C(F)(F)F)cc1F | – | – | – | – | EC50 [1]: Not Active
CCCCOc1ccc(-c2ccc(C(=O)O)cn2)cc1CNC(=O)c1ccc(C(F)(F)F)cc1F | Not Active | Not Active | – | – | –
CCCCOc1ccc(-c2c(C)ncc(C(=O)O)c2C)cc1CNC(=O)c1ccc(C(F)(F)F)cc1F | – | Not Active | 17700 (≈ 34100 µM) | 2700 (≈ 5210 µM) | Efficacy [4]: 100%; EC50 [6]: 76 nM; EC50 [7]: 4200 nM
CCCCOc1ccc(-c2cncc(C(=O)O)c2)cc1CNC(=O)c1ccc(C(F)(F)F)cc1F | – | Not Active | – | 7.62 (≈ 15.5 µM) | solubility [5]: 9030 µg/mL (≈ 18400 µM); EC50 [6]: 220 nM; EC50 [7]: 4000 nM
CCCCOc1ccc(-c2ccc(C(=O)O)nc2)cc1CNC(=O)c1ccc(C(F)(F)F)cc1F | Not Active | Not Active | – | – | –
CCCCOc1ccc(-c2ccc(C(=O)O)cc2F)cc1CNC(=O)c1ccc(C(F)(F)F)cc1F | Not Active | Not Active | 3220 (≈ 6350 µM) | < 1 | –
CCCCOc1ccc(-c2cccc(C(=O)O)c2)cc1CNC(=O)c1ccc(C(F)(F)F)cc1F | – | Not Active | – | < 1 | solubility [5]: 1350 µg/mL (≈ 2760 µM)
CCCCOc1ccc(-c2ccc(C(=O)O)o2)cc1CNC(=O)c1ccc(C(F)(F)F)cc1F | Not Active | Not Active | – | – | –
CCCCOc1ccc(-c2ccc(C(=O)O)cc2)cc1CNC(=O)c1ccc(C(F)(F)F)cc1F | – | Not Active | 375 (≈ 766 µM) | < 1 | –
COCCOc1ccc(-c2ccc(C(=O)O)cc2)cc1CNC(=O)c1ccc(C(F)(F)F)cc1F | – | – | – | – | EC50 [1]: Not Active
CCCCOc1ccc(-c2ccc(C(=O)O)cc2C)cc1CNC(=O)c1ccc(C(F)(F)F)cc1F | Not Active | – | 985 (≈ 1960 µM) | < 1 | –
O=C(O)c1ccc(-c2ccc(OCCCO)c(CNC(=O)c3ccc(C(F)(F)F)cc3F)c2)cc1 | – | – | – | – | EC50 [1]: Not Active
CCCCOc1ccc(-c2c(F)ccc(C(=O)O)c2F)cc1CNC(=O)c1ccc(C(F)(F)F)cc1F | Not Active | Not Active | – | 21.7 (≈ 41.3 µM) | solubility [5]: 10400 µg/mL (≈ 19800 µM); EC50 [6]: 5.7 nM
CCCCOc1ccc(-c2cccc(C(=O)O)c2C)cc1CNC(=O)c1ccc(C(F)(F)F)cc1F | – | Not Active | 9950 (≈ 19800 µM) | < 1 | –
